Test results: ChEMBL document CHEMBL1139875, “Discovery of 4-aminobutyric acid derivatives possessing anticonvulsant and antinociceptive activities: a hybrid pharmacophore approach” (2007)
Activity calls are given as the source filed them. The calls are words filed in the database; no cut-off is given here.

What was measured:
Mus musculus [1] = test: Anticonvulsant activity in Swiss Albino mouse at 300 mg/kg, ip after 0.5 hr by MES test; type: functional, organism-based; parameters: dose 300 mg/kg
Outline: (§1)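 Mice (Swiss, 20-25 g) given i.p. doses of 30, 100 and 300 mg/kg under ADD program protocols, three per group, examined at 0.5 and 4 h in MES, scPTZ, scSTY or scPIC seizure tests. Value is the minimum dose protecting half or more of the mice.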

Mus musculus [2] = test: Anticonvulsant activity in Swiss Albino mouse at 300 mg/kg, ip after 4 hrs by MES test; type: functional, organism-based; parameters: dose 300 mg/kg; outline: as §1
Mus musculus [3] = test: Anticonvulsant activity in Swiss Albino mouse at 300 mg/kg, ip after 0.5 hr by scPTZ test; type: functional, organism-based; parameters: dose 300 mg/kg; outline: as §1
Mus musculus [4] = test: Anticonvulsant activity in Swiss Albino mouse at 100 mg/kg, ip after 0.5 hr by scSTY test; type: functional, organism-based; parameters: dose 100 mg/kg; outline: as §1
Mus musculus [5] = test: Anticonvulsant activity in Swiss Albino mouse at 300 mg/kg, ip after 4 hrs by scSTY test; type: functional, organism-based; parameters: dose 300 mg/kg; outline: as §1
Mus musculus [6] = test: Anticonvulsant activity in Swiss Albino mouse at 300 mg/kg, ip after 0.5 hr by scPIC test; type: functional, organism-based; parameters: dose 300 mg/kg; outline: as §1
Mus musculus [7] = test: Anticonvulsant activity in Swiss Albino mouse at 300 mg/kg, ip after 4 hrs by scPIC test; type: functional, organism-based; parameters: dose 300 mg/kg; outline: as §1
Mus musculus [8] = test: Neurotoxicity in Swiss Albino mouse at 300 mg/kg, ip after 0.5 hr by rotarod test; type: functional, organism-based; parameters: dose 300 mg/kg
Outline: (§2)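 Swiss mice (20-25 g) are trained on an accelerating rotorod (10 rpm, 3.2 cm rod), then injected i.p. at 30, 100 or 300 mg/kg, with three per group. Neurotoxicity means failure to keep equilibrium for at least 1 min in each of three trials, checked at 0.5 and 4 h. The value reported is the minimum dose affecting half or more of the mice.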

Mus musculus [9] = test: Neurotoxicity in Swiss Albino mouse at 300 mg/kg, ip after 4 hrs by rotarod test; type: functional, organism-based; parameters: dose 300 mg/kg; outline: as §2
Mus musculus [10] = test: Analgesic activity in Swiss Albino mouse assessed as number of acetic acid-induced writhing per 30 min after 100 mg/kg, ip; type: functional; settings: route intraperitoneal
Outline: (§3)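 Mice in groups of six dosed i.p. at 100 mg/kg, controls receiving 30% v/v PEG 400 in water. Writhing induced by i.p. 0.1 mL of 3% v/v acetic acid 1 h after drug. Writhes (abdominal stretch with at least one hind limb extended) counted over 30 min; % inhibition calculated. Mean ± SEM, Student's t test.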

Mus musculus [11] = test: Analgesic activity in Swiss Albino mouse assessed as inhibition of acetic acid-induced writhing responses at 100 mg/kg, ip; type: functional; settings: route intraperitoneal; outline: as §3
Rattus norvegicus [12] = test: Effect on spontaneous pain in Sprague-Dawley rat CCI model assessed as duration of paw withdrawal at 100 mg/kg, ip after 0.5 hr; type: functional; settings: route intraperitoneal
Outline: (§4)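 CCI rats (n = 4) dosed 100 mg/kg i.p. (vehicle 30% v/v PEG 400 in water). After 10 min acclimatization in a cage 5 cm above ground, cumulative time the ipsilateral paw was held off the floor over 5 min recorded, excluding locomotion lifts. Mean ± SEM; ANOVA/Bonferroni versus predrug.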

Rattus norvegicus [13] = test: Effect on spontaneous pain in Sprague-Dawley rat CCI model assessed as duration of paw withdrawal at 100 mg/kg, ip after 1 hr; type: functional; settings: route intraperitoneal; outline: as §4
Rattus norvegicus [14] = test: Effect on spontaneous pain in Sprague-Dawley rat CCI model assessed as duration of paw withdrawal at 100 mg/kg, ip after 1.5 hrs; type: functional; settings: route intraperitoneal
Outline: (§5)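 Unilateral CCI of sciatic nerve (Bennett and Xie) in Sprague-Dawley rats under i.p. pentobarbital sodium (65 mg/kg). Spontaneous pain is scored over 5 min after 10 min acclimatization, as cumulative time the ipsilateral paw is held off the floor. Paw lifts from locomotion or repositioning are excluded. Drug is given at 100 mg/kg i.p. with 30% v/v PEG 400 vehicle. Mean ± SEM, n = 4, compared with predrug by ANOVA/Bonferroni.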

Rattus norvegicus [15] = test: Effect on spontaneous pain in Sprague-Dawley rat CCI model assessed as duration of paw withdrawal at 100 mg/kg, ip after 2 hrs; type: functional; settings: route intraperitoneal; outline: as §5
Rattus norvegicus [16] = test: Anti-dynamic allodynia effect in Sprague-Dawley rat SNL model assessed as latency to paw withdrawal 100 mg/kg, ip after 0.5 hr; type: functional; settings: route intraperitoneal
Outline: (§6)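 Left L5 spinal nerve ligation rats, tested preoperatively and 9 days postoperatively, then given 100 mg/kg i.p. (vehicle 30% v/v PEG 400 in water). After 10 min acclimatization, plantar surface of affected paw stroked mildly with a cotton-bud; paw lift response recorded. n = 4; retested 0.5-2.5 h post-dose.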

Rattus norvegicus [17] = test: Anti-dynamic allodynia effect in Sprague-Dawley rat SNL model assessed as latency to paw withdrawal 100 mg/kg, ip after 1 hr; type: functional; settings: route intraperitoneal; outline: as §6
Rattus norvegicus [18] = test: Anti-dynamic allodynia effect in Sprague-Dawley rat SNL model assessed as latency to paw withdrawal 100 mg/kg, ip after 1.5 hrs; type: functional; settings: route intraperitoneal; outline: as §6
Rattus norvegicus [19] = test: Anti-dynamic allodynia effect in Sprague-Dawley rat SNL model assessed as latency to paw withdrawal 100 mg/kg, ip after 2 hrs; type: functional; settings: route intraperitoneal; outline: as §6
Rattus norvegicus [20] = test: Anti-dynamic allodynia effect in Sprague-Dawley rat SNL model assessed as latency to paw withdrawal 100 mg/kg, ip after 2.5 hrs; type: functional; settings: route intraperitoneal; outline: as §6
Rattus norvegicus [21] = test: Anti-cold allodynia effect in Sprague-Dawley rat SNL model assessed as duration of paw withdrawal 100 mg/kg, ip after 0.5 hr; type: functional; settings: route intraperitoneal
Outline: (§7)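 Left L5 spinal nerve ligation under pentobarbital (65 mg/kg i.p.). Allodynic rats dosed i.p. 100 mg/kg, vehicle 30% v/v PEG 400 in water. Acetone (100-200 µL) misted onto midplantar affected paw after 10 min acclimatization; paw withdrawal duration, mean of three samples at least 3 min apart; n = 4 rats.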

Rattus norvegicus [22] = test: Anti-cold allodynia effect in Sprague-Dawley rat SNL model assessed as duration of paw withdrawal 100 mg/kg, ip after 1 hrs; type: functional; settings: route intraperitoneal; outline: as §7
Rattus norvegicus [23] = test: Anti-cold allodynia effect in Sprague-Dawley rat SNL model assessed as duration of paw withdrawal 100 mg/kg, ip after 1.5 hrs; type: functional; settings: route intraperitoneal; outline: as §7
Rattus norvegicus [24] = test: Anti-cold allodynia effect in Sprague-Dawley rat SNL model assessed as duration of paw withdrawal 100 mg/kg, ip after 2 hrs; type: functional; settings: route intraperitoneal; outline: as §7
Rattus norvegicus [25] = test: Anti-cold allodynia effect in Sprague-Dawley rat SNL model assessed as duration of paw withdrawal 100 mg/kg, ip after 2.5 hrs; type: functional; settings: route intraperitoneal; outline: as §7
Rattus norvegicus [26] = test: Effect on spontaneous pain in Sprague-Dawley rat CCI model assessed as duration of paw withdrawal at 100 mg/kg, ip after 2.5 hrs; type: functional; settings: route intraperitoneal; outline: as §5
Rattus norvegicus [27] = test: Antihyperalgesic effects in Sprague-Dawley rat SNL model assessed as duration of paw withdrawal at 100 mg/kg, ip after 0.5 hr, ip; type: functional; settings: route intraperitoneal
Outline: (§8)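 L5 SNL rats (n = 4), dosed 100 mg/kg i.p. (vehicle 30% v/v PEG 400 in water). Pin-prick to midplantar ipsilateral left hindpaw; withdrawal duration, mean of three responses; ≥2 s defined abnormal. Mean ± SEM; one-way ANOVA with Bonferroni versus predrug.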

Rattus norvegicus [28] = test: Antihyperalgesic effects in Sprague-Dawley rat SNL model assessed as duration of paw withdrawal at 100 mg/kg, ip after 1 hr, ip; type: functional; settings: route intraperitoneal; outline: as §8
Rattus norvegicus [29] = test: Antihyperalgesic effects in Sprague-Dawley rat SNL model assessed as duration of paw withdrawal at 100 mg/kg, ip after 1.5 hrs, ip; type: functional; settings: route intraperitoneal; outline: as §8
Rattus norvegicus [30] = test: Antihyperalgesic effects in Sprague-Dawley rat SNL model assessed as duration of paw withdrawal at 100 mg/kg, ip after 2 hrs, ip; type: functional; settings: route intraperitoneal; outline: as §8
Rattus norvegicus [31] = test: Antihyperalgesic effects in Sprague-Dawley rat SNL model assessed as duration of paw withdrawal at 100 mg/kg, ip after 2.5 hrs, ip; type: functional; settings: route intraperitoneal; outline: as §8
Rattus norvegicus [32] = organism: Rattus norvegicus; test: Anti-dynamic allodynic effect in Sprague-Dawley rat CCI model assessed as latency to paw withdrawal after 0.5 hr; type: functional
Outline: (§9)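 Rats with sciatic nerve chronic constriction injury (pentobarbital 65 mg/kg i.p. anaesthesia), baseline and day 9 testing, then drug per randomization table. After 10 min acclimatization, affected plantar surface stroked mildly with a cotton-bud; paw lift recorded. n = 4; retested 0.5-2.5 h post-dose.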

Rattus norvegicus [33] = organism: Rattus norvegicus; test: Anti-dynamic allodynic effect in Sprague-Dawley rat CCI model assessed as latency to paw withdrawal after 1 hr; type: functional; outline: as §9
Rattus norvegicus [34] = organism: Rattus norvegicus; test: Anti-dynamic allodynic effect in Sprague-Dawley rat CCI model assessed as latency to paw withdrawal after 1.5 hr; type: functional; outline: as §9
Rattus norvegicus [35] = organism: Rattus norvegicus; test: Anti-dynamic allodynic effect in Sprague-Dawley rat CCI model assessed as latency to paw withdrawal after 2 hr; type: functional; outline: as §9
Rattus norvegicus [36] = organism: Rattus norvegicus; test: Anti-dynamic allodynic effect in Sprague-Dawley rat CCI model assessed as latency to paw withdrawal after 2.5 hr; type: functional; outline: as §9

C/C(=N\NC(=O)NCCCC(=O)O)c1ccccc1
Activity (Mus musculus [1]): inactive
Activity (Mus musculus [2]): inactive
Activity (Mus musculus [3]): inactive
Activity (Mus musculus [4]): Active
Activity (Mus musculus [5]): Active
Activity (Mus musculus [6]): Active
Activity (Mus musculus [7]): Active
Activity (Mus musculus [8]): inactive
Activity (Mus musculus [9]): inactive
Activity (Mus musculus [10]): 33.7
inhibition in vivo at 100 mg/kg (Mus musculus [11]): 82%
Activity (Rattus norvegicus [12]): 13.2 s
Activity (Rattus norvegicus [13]): 18.8 s
Activity (Rattus norvegicus [14]): 18.3 s
Activity (Rattus norvegicus [15]): 12.9 s
Activity (Rattus norvegicus [16]): 8.7 s
Activity (Rattus norvegicus [17]): 7.2 s
Activity (Rattus norvegicus [18]): 9.2 s
Activity (Rattus norvegicus [19]): 12.2 s
Activity (Rattus norvegicus [20]): 11.88 s
Activity (Rattus norvegicus [21]): 17.9 s
Activity (Rattus norvegicus [22]): 12.8 s
Activity (Rattus norvegicus [23]): 11.7 s
Activity (Rattus norvegicus [24]): 10.9 s
Activity (Rattus norvegicus [25]): 4.8 s
Activity (Rattus norvegicus [26]): 10.6 s
Activity (Rattus norvegicus [27]): 23.2 s
Activity (Rattus norvegicus [28]): 27.6 s
Activity (Rattus norvegicus [29]): 18.7 s
Activity (Rattus norvegicus [30]): 16.7 s
Activity (Rattus norvegicus [31]): 17.3 s
Activity (Rattus norvegicus [32]): 14.8 s
Activity (Rattus norvegicus [33]): 10.2 s
Activity (Rattus norvegicus [34]): 13.3 s
Activity (Rattus norvegicus [35]): 12.1 s
Activity (Rattus norvegicus [36]): 14.5 s
